Measurements taken from ChEMBL document CHEMBL1123760, “Synthesis and oral antifungal activity of novel azolylpropanolones and related compounds” (1987).
≈ marks a conversion by molar mass, not a printed value.

Assays:
Format in all cases: functional
[1] = system: Trichophyton benhamiae; assay: In vitro antifungal activity against Trichophyton asteroides
Outline: (§1)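 Broth microdilution MIC in Sabouraud's glucose broth; final inocula 1 × 10^5 cells/mL (yeast) or 1 × 10^5 conidia/mL (mold and dermatophyte).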

[2] = system: Candida albicans; assay: In vitro antifungal activity against Candida albicans; outline: as §1
[3] = system: Aspergillus fumigatus; assay: In vitro antifungal activity against Aspergillus fumigatus; outline: as §1
[4] = system: Candida albicans; assay: Minimum effective concentration for inhibition of pseudomycelium formation in Candida albicans; details: for minimal effective concentration: Candida albicans, read-out: MEC
Outline: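 C. albicans KE-2 (clinical isolate) at a final 1 × 10^6 yeast cells/mL in EMEM with 20% calf serum; compounds diluted by the same microtiter system as for MICs. After incubation, wells were Giemsa-stained (5% in phosphate buffer) and read by microscope. MEC is the lowest concentration preventing typical pseudomycelium formation.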

[5] = Trichophyton benhamiae, read-out: MIC
[6] = Candida albicans, read-out: MIC
[7] = Aspergillus fumigatus, read-out: MIC

Row | SMILES | MIC [1, 5] | MIC [2, 6] | MIC [3, 7] | minimal effective concentration [4] | MIC [1] | MEC [4] | MIC [2] | MIC [3]
1 | CCCCC(O)(c1ccccc1)C(O)(Cn1cncn1)c1ccc(Cl)cc1Cl (stereo unspecified) | 0.2 µg/mL (≈ 0.476 µM) | > 100 µg/mL | > 100 µg/mL | 2.5 µg/mL | – | – | – | –
2 | CC(C)C(O)C(O)(Cn1cncn1)c1ccc(Cl)cc1 (stereo in doubt; 100) | – | > 100 µg/mL | > 100 µg/mL | – | 0.8 µg/mL (≈ 2.7 µM) | 0.16 µg/mL | – | –
3 | O=C(c1ccccn1)C(O)(Cn1cncn1)c1ccccn1 (stereo unspecified) | > 100 µg/mL | > 100 µg/mL | > 100 µg/mL | > 20 µg/mL | – | – | – | –
4 | CC(O)(c1ccccc1)C(O)(Cn1cncn1)c1ccc(Cl)cc1Cl (stereo in doubt; 167) | – | – | – | – | 0.1 µg/mL (≈ 0.264 µM) | 0.08 µg/mL | 50 µg/mL (≈ 132 µM) | 25 µg/mL (≈ 66.1 µM)
5 | O=C(c1ccccc1Cl)C(O)(Cn1cncn1)c1ccccc1 (stereo unspecified) | 1.6 µg/mL (≈ 4.88 µM) | > 100 µg/mL | > 100 µg/mL | > 20 µg/mL | – | – | – | –
6 | CC(C)C(O)(Cn1cncn1)C(O)(c1ccc(Cl)cc1)c1ccc(Cl)cc1 (stereo unspecified) | 6.3 µg/mL (≈ 15.5 µM) | > 100 µg/mL | > 100 µg/mL | > 20 µg/mL | – | – | – | –
7 | O=C1O[C@H](c2ccc(Cl)cc2)[C@](Cn2cncn2)(c2ccc(Cl)cc2Cl)O1 (relative stereo) | – | > 100 µg/mL | > 100 µg/mL | – | 25 µg/mL (≈ 58.9 µM) | >20 µg/mL | – | –
8 | OC(Cc1ccc(Cl)cc1)(c1ccccc1)C(O)(Cn1cncn1)c1ccc(Cl)cc1Cl (stereo unspecified) | 50 µg/mL (≈ 102 µM) | > 100 µg/mL | > 100 µg/mL | 20 µg/mL | – | – | – | –
9 | O=S1O[C@H](c2ccc(Cl)cc2)[C@@](Cn2cncn2)(c2ccc(Cl)cc2Cl)O1 (stereo partly specified) | 0.1 µg/mL (≈ 0.225 µM) | 50 µg/mL (≈ 112 µM) | 25 µg/mL (≈ 56.2 µM) | 0.16 µg/mL | – | – | – | –
10 | CC(O)(c1ccc(F)cc1)C(O)(Cn1ccnc1)c1ccccc1Cl (stereo unspecified) | 0.1 µg/mL (≈ 0.277 µM) | > 100 µg/mL | 100 µg/mL (≈ 277 µM) | 1.25 µg/mL | – | – | – | –
11 | O=C(c1ccccc1)C(O)(Cn1cnnc1)c1ccccc1 (stereo unspecified) | > 100 µg/mL | > 100 µg/mL | > 100 µg/mL | > 20 µg/mL | – | – | – | –
12 | COc1ccc(C(O)C(O)(Cn2cncn2)c2ccc(OC)cc2)cc1 (stereo unspecified) | 25 µg/mL (≈ 70.3 µM) | > 100 µg/mL | > 100 µg/mL | > 20 µg/mL | – | – | – | –
13 | CC(C)C(O)(Cn1cncn1)C(=O)c1ccc(Cl)cc1 (stereo unspecified) | 0.2 µg/mL (≈ 0.681 µM) | > 100 µg/mL | 100 µg/mL (≈ 340 µM) | 0.63 µg/mL | – | – | – | –
14 | CCCC(O)(Cn1cncn1)C(=O)c1ccc(Cl)cc1 (stereo unspecified) | 0.8 µg/mL (≈ 2.72 µM) | > 100 µg/mL | 50 µg/mL (≈ 170 µM) | 0.31 µg/mL | – | – | – | –
15 | CC(C)[C@H]1OS(=O)O[C@@]1(Cn1cncn1)c1ccc(Cl)cc1 (stereo partly specified) | 0.4 µg/mL (≈ 1.17 µM) | > 100 µg/mL | > 100 µg/mL | 0.16 µg/mL | – | – | – | –
16 | OC(c1ccc(Cl)cc1)C(O)(Cn1cncn1)c1ccc(Cl)cc1Cl (stereo in doubt; 109) | – | – | – | – | 12.5 µg/mL (≈ 31.4 µM) | 20 µg/mL | 100 µg/mL (≈ 251 µM) | >100 µg/mL
17 | OC(c1ccc(Cl)cc1Cl)C(O)(Cn1cncn1)c1ccc(Cl)cc1 (stereo unspecified) | 0.1 µg/mL (≈ 0.251 µM) | 100 µg/mL (≈ 251 µM) | > 100 µg/mL | 0.31 µg/mL | – | – | – | –
18 | O=C(c1ccc(F)cc1)C(O)(Cn1cnnc1)c1ccc(F)cc1 (stereo unspecified) | > 100 µg/mL | > 100 µg/mL | > 100 µg/mL | > 20 µg/mL | – | – | – | –
19 | OC(Cn1cncn1)(c1ccc(F)cc1)C(O)(c1ccccc1)c1ccc(F)cc1 (stereo in doubt; 165) | – | > 100 µg/mL | > 100 µg/mL | > 20 µg/mL | 25 µg/mL (≈ 61.4 µM) | – | – | –
20 | O=S1O[C@H](c2ccccc2)[C@@](Cn2cncn2)(c2ccc(Cl)cc2Cl)O1 (stereo partly specified) | 0.1 µg/mL (≈ 0.244 µM) | > 100 µg/mL | 50 µg/mL (≈ 122 µM) | 0.04 µg/mL | – | – | – | –

Row | SMILES | MIC [1, 5] | MIC [2, 6] | MIC [3, 7] | minimal effective concentration [4] | MIC [1] | MEC [4] | MIC [2] | MIC [3]
21 | CCC(O)(c1ccc(F)cc1)C(O)(Cn1cncn1)c1ccc(Cl)cc1 (stereo in doubt; 171) | 0.1 µg/mL (≈ 0.266 µM) | > 100 µg/mL | – | – | – | 0.16 µg/mL | – | >100 µg/mL
22 | OC(c1ccc(Cl)cc1)C(O)(Cn1ccnc1)c1ccc(Cl)cc1 (stereo unspecified) | 50 µg/mL (≈ 138 µM) | > 100 µg/mL | > 100 µg/mL | > 20 µg/mL | – | – | – | –
23 | OC(c1ccccc1)C(O)(Cn1cncn1)c1ccccc1 (stereo unspecified) | 25 µg/mL (≈ 84.6 µM) | > 100 µg/mL | > 100 µg/mL | > 20 µg/mL | – | – | – | –
24 | Clc1ccc([C@@]2(Cn3cncn3)OCO[C@@H]2c2ccccc2)c(Cl)c1 | 0.2 µg/mL (≈ 0.532 µM) | > 100 µg/mL | 12.5 µg/mL (≈ 33.2 µM) | 0.08 µg/mL | – | – | – | –
25 | CC(O)(c1ccc(Cl)cc1)C(O)(Cn1ccnc1)c1ccc(F)cc1 (stereo unspecified) | 1.6 µg/mL (≈ 4.43 µM) | > 100 µg/mL | > 100 µg/mL | 10 µg/mL | – | – | – | –
26 | Fc1ccc([C@H]2OC(=S)O[C@]2(Cn2cncn2)c2ccc(Cl)cc2Cl)cc1 | 3.1 µg/mL (≈ 7.31 µM) | 100 µg/mL (≈ 236 µM) | > 100 µg/mL | 10 µg/mL | – | – | – | –
27 | CC(O)(c1ccc(Cl)cc1)C(O)(Cn1cncn1)c1ccc(Cl)cc1Cl (stereo in doubt; 175) | 0.1 µg/mL (≈ 0.242 µM) | > 100 µg/mL | 25 µg/mL (≈ 60.6 µM) | – | – | 0.31 µg/mL | – | –
28 | CC(O)(c1ccc(Cl)cc1)C(O)(Cn1cncn1)c1ccc(F)cc1 (stereo unspecified) | 0.4 µg/mL (≈ 1.11 µM) | > 100 µg/mL | > 100 µg/mL | 2.5 µg/mL | – | – | – | –
29 | OC(c1ccc(Cl)cc1Cl)C(O)(Cn1cncn1)c1ccc(F)cc1 (stereo unspecified) | 0.1 µg/mL (≈ 0.262 µM) | > 100 µg/mL | > 100 µg/mL | 0.31 µg/mL | – | – | – | –
30 | Clc1ccc([C@H]2OCO[C@]2(Cn2cncn2)c2ccc(Cl)cc2Cl)cc1 | 0.1 µg/mL (≈ 0.243 µM) | 50 µg/mL (≈ 122 µM) | 0.2 µg/mL (≈ 0.487 µM) | 0.02 µg/mL | – | – | – | –
31 | O=C1O[C@H](c2ccc(F)cc2)[C@@](Cn2ccnc2)(c2ccc(Cl)cc2Cl)O1 | 0.2 µg/mL (≈ 0.491 µM) | 100 µg/mL (≈ 246 µM) | 50 µg/mL (≈ 123 µM) | 0.16 µg/mL | – | – | – | –
32 | OC(Cc1ccc(Cl)cc1)(c1ccc(F)cc1)C(O)(Cn1cncn1)c1ccc(Cl)cc1 (stereo unspecified) | > 100 µg/mL | > 100 µg/mL | > 100 µg/mL | 20 µg/mL | – | – | – | –
33 | OC(c1ccc(Cl)cc1)C(O)(Cn1cncn1)c1ccc(Cl)cc1 (stereo in doubt; 89) | – | 50 µg/mL (≈ 137 µM) | > 100 µg/mL | – | 12.5 µg/mL (≈ 34.3 µM) | 20 µg/mL | – | –
34 | OC(Cn1cncn1)(c1ccc(Cl)cc1Cl)C(O)(c1ccc(F)cc1)c1cccs1 (stereo unspecified) | 0.8 µg/mL (≈ 1.72 µM) | > 100 µg/mL | > 100 µg/mL | 5 µg/mL | – | – | – | –
35 | COc1ccc(C(=O)C(O)(Cn2cncn2)c2ccc(OC)cc2)cc1 (stereo unspecified) | 12.5 µg/mL (≈ 35.4 µM) | > 100 µg/mL | > 100 µg/mL | > 20 µg/mL | – | – | – | –
36 | CC(C)C(C)(O)C(O)(Cn1cncn1)c1ccc(Cl)cc1Cl (stereo in doubt; 169) | 0.1 µg/mL (≈ 0.29 µM) | > 100 µg/mL | 50 µg/mL (≈ 145 µM) | 0.08 µg/mL | – | – | – | –
37 | CC(C)C(O)C(O)(Cn1cncn1)c1ccc(Cl)cc1Cl (stereo unspecified) | 0.1 µg/mL (≈ 0.303 µM) | > 100 µg/mL | 50 µg/mL (≈ 151 µM) | 0.04 µg/mL | – | – | – | –
38 | O=C(c1ccc(Cl)cc1)C(O)(Cn1cnnc1)c1ccc(Cl)cc1 (stereo unspecified) | 50 µg/mL (≈ 138 µM) | > 100 µg/mL | > 100 µg/mL | > 20 µg/mL | – | – | – | –
39 | CC(O)(c1ccc(Cl)cc1Cl)C(O)(Cn1cncn1)c1ccc(Cl)cc1 (stereo unspecified) | 0.1 µg/mL (≈ 0.242 µM) | 100 µg/mL (≈ 242 µM) | 50 µg/mL (≈ 121 µM) | 1.25 µg/mL | – | – | – | –
